Experimental data from ChEMBL document CHEMBL1123408, “Influence of alkyl-chain fluorination on the action of mammary tumor inhibiting 2,3-bis(hydroxyphenyl)butanes and 2,3-bis(hydroxyphenyl)but-2-enes” (1986).

Legend:
Mus musculus [1] = species on record: Mus musculus; test: Relative average tumor wet weight in treated compared to untreated mice at 4 mg dose; assay type: functional
Outline: (§1)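 Syngeneic female BD2F1 mice (8–10 weeks) received sc trocar implants of 1–2-mm³ MXT tumor pieces, 10 per group. Treatment began the next day: sc doses in olive oil (solution or suspension), three times weekly for 6 weeks. Tamoxifen-treated control group included. Tumor wet weight measured at sacrifice; expressed as % T/C versus untreated controls.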

Mus musculus [2] = species on record: Mus musculus; test: Relative average tumor wet weight in treated compared to untreated mice at 1.33 mg dose; assay type: functional
Outline: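 MXT mammary tumor pieces of 1-2 mm³ from syngeneic donors were implanted sc by trocar into female BD2F₁ mice aged 8-10 weeks (20.0 ± 1.7 g), groups of 10. From the next day, compound in olive oil was given sc three times weekly for 6 weeks. Tumor wet weight was measured at the end and expressed as % T/C.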

[3] = molecular target: T1, Estrogen receptor (Mus musculus) (UniProt O08537+P19785); test: Uterotrophic effect in BD2F mice bearing transplantable hormone dependent MXT at 8 mg dose; assay type: functional, tissue-based; settings: Uterus
Outline: (§2)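 MXT-bearing female BD2F1 mice (10 per group) dosed sc in olive oil three times weekly for 6 weeks from the day after tumor transplantation. Uteri excised at sacrifice and dry weight determined; values given as mean ± SD.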

[4] = molecular target: T1, Estrogen receptor (Mus musculus); test: (§3) Uterotrophic effect in mice at 10 ug dose; assay type: functional, tissue-based; parameters: unit not given here; settings: Uterus
Outline: (§4)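 Immature female NMRI mice, 20 days old, 10 per group, given daily sc injections of 0.1 mL olive oil solution for 3 days. Uteri removed 24 h after the last dose, fixed in Bouin's solution, washed, dried and weighed. Antiestrogenic testing measured inhibition of estrone-stimulated uterine growth.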

[5] = molecular target: T1, Estrogen receptor (Mus musculus); test: (§5) Uterotrophic effect in mice at 0.1 ug dose; assay type: functional, tissue-based; parameters: unit not given here; settings: Uterus; outline: as §4
Mus musculus [6] = species on record: Mus musculus; test: Relative average tumor wet weight in treated compared to untreated mice at 8 mg dose; assay type: functional; outline: as §1
[7] = molecular target: T1, Estrogen receptor (Mus musculus); test: Uterotrophic effect in BD2F mice bearing transplantable hormone dependent MXT at 1.33 mg dose; assay type: functional, tissue-based; settings: Uterus; outline: as §2
[8] = molecular target: T1, Estrogen receptor (Mus musculus); test: (§6) Uterotrophic effect in mice at 1 ug dose; assay type: functional, tissue-based; parameters: unit not given here; settings: Uterus; outline: as §4
[9] = molecular target: T1, Estrogen receptor (Mus musculus); test: (§7) Uterotrophic effect in mice at 0 ug dose; assay type: functional, tissue-based; parameters: unit not given here; settings: Uterus; outline: as §4
[10] = molecular target: T1, Estrogen receptor (Mus musculus); test: Uterotrophic effect in BD2F mice bearing transplantable hormone dependent MXT at 4 mg dose; assay type: functional, tissue-based; settings: Uterus; outline: as §2
[11] = molecular target: T1, Estrogen receptor (Mus musculus); test: as §7; assay type: functional, tissue-based; parameters: unit not given here; settings: Uterus; outline: as §4; remark: listed apart in the source
Rattus norvegicus [12] = test: Percent change in total tumor area in DMBA-Induced Hormone-Dependent Mammary Carcinoma rats at 5 mg/kg dose; assay type: functional
[13] = molecular target: T1, Estrogen receptor (Mus musculus); test: as §3; assay type: functional, tissue-based; settings: Uterus; outline: as §4
[14] = molecular target: T1, Estrogen receptor (Mus musculus); test: (§8) Uterotrophic effect in mice at 100 ug dose; assay type: functional, tissue-based; parameters: unit not given here; settings: Uterus; outline: as §4
Rattus norvegicus [15] = test: Percent unchanged tumors in DMBA-Induced Hormone-Dependent Mammary Carcinoma in rats at 2 mg/kg dose; assay type: functional
Rattus norvegicus [16] = test: Percent change in body weight in DMBA-Induced Hormone-Dependent Mammary Carcinoma rats at 2 mg/kg dose; assay type: functional
[17] = molecular target: T1, Estrogen receptor (Mus musculus); test: Uterotrophic effect in BD2F mice bearing transplantable hormone dependent MXT at 20 mg dose; assay type: functional, tissue-based; settings: Uterus; outline: as §2
Rattus norvegicus [18] = test: Percent partial remission in DMBA-Induced Hormone-Dependent Mammary Carcinoma in rats at 2 mg/kg dose; assay type: functional
Rattus norvegicus [19] = test: Percent change in body weight in DMBA-Induced Hormone-Dependent Mammary Carcinoma rats at 5 mg/kg dose; assay type: functional
Rattus norvegicus [20] = test: Percent unchanged tumors in DMBA-Induced Hormone-Dependent Mammary Carcinoma in rats at 5 mg/kg dose; assay type: functional
Rattus norvegicus [21] = test: Final tumor number in DMBA-Induced Hormone-Dependent Mammary Carcinoma in rats at 5 mg/kg dose; assay type: functional
[22] = molecular target: T1, Estrogen receptor (Mus musculus); test: Anti-uterotrophic effect in mice at 10 ug dose; assay type: functional
Outline: (§9)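 Immature female NMRI mice, 20 days old (14.5 ± 1.2 g), randomized into groups of 10. Each received a daily sc injection of compound in 0.1 mL olive oil for 3 days, given together with estrone. Uteri were taken 24 h after the last injection, fixed in Bouin's solution, washed, dried and weighed. The read-out was inhibition of estrone-stimulated uterine growth.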

Rattus norvegicus [23] = test: Percent progression in DMBA-Induced Hormone-Dependent Mammary Carcinoma model in rats at 5 mg/kg dose; assay type: functional
Rattus norvegicus [24] = test: Initial in tumor number in DMBA-Induced Hormone-Dependent Mammary Carcinoma in rats at 2 mg/kg dose; assay type: functional
[25] = molecular target: T1, Estrogen receptor (Mus musculus); test: as §6; assay type: functional, tissue-based; settings: Uterus; outline: as §4
Mus musculus [26] = species on record: Mus musculus; test: Relative average tumor wet weight in treated compared to untreated mice at 20 mg dose; assay type: functional; outline: as §1
Rattus norvegicus [27] = test: Final tumor number in DMBA-Induced Hormone-Dependent Mammary Carcinoma in rats at 2 mg/kg dose; assay type: functional
[28] = molecular target: T1, Estrogen receptor (Mus musculus); test: Anti-uterotrophic effect in mice at 1 ug dose; assay type: functional; outline: as §9
Rattus norvegicus [29] = test: Initial tumor number in DMBA-Induced Hormone-Dependent Mammary Carcinoma in rats at 5 mg/kg dose; assay type: functional
Rattus norvegicus [30] = test: Percent complete remission in DMBA-Induced Hormone-Dependent Mammary Carcinoma in rats at 5 mg/kg dose; assay type: functional
Rattus norvegicus [31] = test: Percent progression in DMBA-Induced Hormone-Dependent Mammary Carcinoma in rats at 2 mg/kg dose; assay type: functional
Rattus norvegicus [32] = test: Percent partial remission in DMBA-Induced Hormone-Dependent Mammary Carcinoma in rats at 5 mg/kg dose; assay type: functional
[33] = molecular target: T1, Estrogen receptor (Mus musculus); test: Anti-uterotrophic effect in mice at 100 ug dose; assay type: functional; outline: as §9
[34] = molecular target: T1, Estrogen receptor (Mus musculus); test: Anti-uterotrophic effect in mice at 25 ug dose; assay type: functional; outline: as §9
Rattus norvegicus [35] = test: Percent change in total tumor area in DMBA-Induced Hormone-Dependent Mammary Carcinoma rats at 2 mg/kg dose; assay type: functional
[36] = molecular target: T1, Estrogen receptor (Mus musculus); test: Uterotrophic effect in mice at 1000 ug dose; assay type: functional, tissue-based; parameters: unit not given here; settings: Uterus; outline: as §4
Rattus norvegicus [37] = test: Percent complete remission in DMBA-Induced Hormone-Dependent Mammary Carcinoma in rats at 2 mg/kg dose; assay type: functional
[38] = molecular target: T1, Estrogen receptor (Mus musculus); test: as §8; assay type: functional, tissue-based; settings: Uterus; outline: as §4
[39] = molecular target: T1, Estrogen receptor (Mus musculus); test: as §5; assay type: functional, tissue-based; settings: Uterus; outline: as §4
[40] = molecular target: T1, Estrogen receptor (Mus musculus); test: Uterotrophic effect in mice at 25 ug dose; assay type: functional, tissue-based; parameters: unit not given here; settings: Uterus; outline: as §4

T1 sequence (O08537 whole entry, looked up): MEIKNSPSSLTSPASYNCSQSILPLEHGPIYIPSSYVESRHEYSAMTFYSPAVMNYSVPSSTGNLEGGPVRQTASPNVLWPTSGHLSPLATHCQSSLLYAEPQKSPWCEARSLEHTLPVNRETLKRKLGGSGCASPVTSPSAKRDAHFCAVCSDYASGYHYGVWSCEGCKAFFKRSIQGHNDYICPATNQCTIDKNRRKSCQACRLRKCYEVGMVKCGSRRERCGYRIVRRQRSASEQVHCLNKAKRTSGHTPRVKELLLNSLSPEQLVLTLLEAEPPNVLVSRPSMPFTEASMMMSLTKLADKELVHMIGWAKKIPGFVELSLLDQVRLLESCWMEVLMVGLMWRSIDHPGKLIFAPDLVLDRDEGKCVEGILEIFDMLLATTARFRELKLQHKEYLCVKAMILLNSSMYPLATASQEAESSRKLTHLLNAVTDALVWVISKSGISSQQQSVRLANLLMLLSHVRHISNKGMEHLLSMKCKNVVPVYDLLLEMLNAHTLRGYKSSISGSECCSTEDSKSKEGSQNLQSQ
T1 sequence (P19785 whole entry, looked up): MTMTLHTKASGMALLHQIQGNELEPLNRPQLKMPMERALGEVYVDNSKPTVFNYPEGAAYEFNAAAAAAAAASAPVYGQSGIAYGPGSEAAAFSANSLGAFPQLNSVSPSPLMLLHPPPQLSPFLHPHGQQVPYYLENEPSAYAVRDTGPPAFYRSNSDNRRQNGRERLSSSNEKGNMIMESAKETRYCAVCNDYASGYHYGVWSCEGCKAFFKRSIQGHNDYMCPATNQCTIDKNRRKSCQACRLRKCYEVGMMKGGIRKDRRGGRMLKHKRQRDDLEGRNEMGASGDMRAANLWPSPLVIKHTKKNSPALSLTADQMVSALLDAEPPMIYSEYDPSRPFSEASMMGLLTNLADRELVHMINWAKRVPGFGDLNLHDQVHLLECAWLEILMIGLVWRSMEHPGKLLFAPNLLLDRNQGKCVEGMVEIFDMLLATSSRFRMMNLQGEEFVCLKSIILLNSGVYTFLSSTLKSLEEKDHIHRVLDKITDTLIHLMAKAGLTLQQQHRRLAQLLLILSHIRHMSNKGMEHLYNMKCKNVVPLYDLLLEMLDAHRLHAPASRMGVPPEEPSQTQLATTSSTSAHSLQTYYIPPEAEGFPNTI

In the case of `Oc1ccc(/C(=C(/c2ccc(O)cc2)C(F)(F)F)C(F)(F)F)cc1`, the TC (Mus musculus [1]) is reported as 5.5%, the TC (Mus musculus [2]) is reported as 10.4% and the Effect [3] is reported as 169. For the same compound, the Effect [4] was 38.2, the Effect [5] was 56.4 and the TC (Mus musculus [6]) was 5.2%. It also gave an Effect [7] of 182, an Effect [8] of 52.6 and an Effect [9] of 13.7. The Effect [10] was 179.
For `Oc1cccc([C@H]([C@H](c2cccc(O)c2)C(F)(F)F)C(F)(F)F)c1`, the Effect [11] was 13.3, the “Change in tumor area %” value (Rattus norvegicus [12]) was 166% and the Effect [13] was 32. It also gave an Effect [14] of 34.8, a TC (Mus musculus [1]) of 23.9% and a Tumors (Rattus norvegicus [15]) of 28%. It also gave a Change in weight (Rattus norvegicus [16]) of -1.1%, an Effect [17] of 90.1 and a Tumors (Rattus norvegicus [18]) of 10%. For the same compound, the Change in weight (Rattus norvegicus [19]) was -0.4%, the Tumors (Rattus norvegicus [20]) was 29% and the No. of tumors (Rattus norvegicus [21]) was 11. For the same compound, the inhibition [22] was 34.5%, the Change in weight (Rattus norvegicus [23]) was 38% and the No. of tumors (Rattus norvegicus [24]) was 21. It also gave an Effect [25] of 31.4, an Effect [4] of 19.8 and a TC (Mus musculus [26]) of 10.9%. It also gave a No. of tumors (Rattus norvegicus [27]) of 19, an inhibition [28] of 36.6% and a No. of tumors (Rattus norvegicus [29]) of 23. It also gave a Tumors (Rattus norvegicus [30]) of 21%, a Tumors (Rattus norvegicus [31]) of 47% and an Effect [5] of 10.1. It also gave a Tumors (Rattus norvegicus [32]) of 12%, an inhibition [33] of 18% and an Effect [8] of 15.4. The inhibition [34] was 45.5%, the “Change in tumor area %” value (Rattus norvegicus [35]) was 165% and the Effect [36] was 36. For the same compound, the Tumors (Rattus norvegicus [37]) was 15%, the Effect [9] was 10.8 and the Effect [10] was 84. The Effect [38] was 36.7, the Effect [39] was 10.1 and the Effect [40] was 28.8.
